Laboratory results taken from ChEMBL document CHEMBL1147740, “Synthesis and biological activity of isoxazolidinyl polycyclic aromatic hydrocarbons: potential DNA intercalators” (J Med Chem, 2006).
Converted amounts (≈) assume the structure as drawn. The source made the active and inactive calls. The rule behind the calls is not given here. *1 amine or outer side, *2 acyl side, *3 side chain or, on linkers, in order; H or OH if unused. Where a SMILES comes first, the peptide text is derived from it. Bridges are numbered along the chain shown (N, C = ends). Roman numbers before positions name the chains, in order. [ ]: non-standard residue; d: D form. Actinocin(1to9) = Cc1c2oc3c(C)ccc(C(=O)[*:2])c3nc-2c(C(=O)[*:1])c(N)c1=O; NMeV = CN[C@H](C(=O)O)C(C)C; Sar = CNCC(=O)O

Columns and labels:
Vero [1] = test: Antiviral activity against vero cells; format: functional, Chlorocebus sabaeus; details: Chlorocebus sabaeus, Vero; read-out: MCC
In short: (§1)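 Cytotoxicity scored as the concentration giving a microscopically detectable alteration of normal cell morphology in HEL, HeLa or Vero cells.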

HeLa = test: Antiviral activity against HeLa cells; format: functional, Homo sapiens; details: Homo sapiens, HeLa; read-out: MCC; in short: as §1
Human respirovirus 3 = test: Antiviral activity against Parainfluenza-3 virus in vero cells; format: functional
In short: (§2)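 Virus infection of Vero cell cultures. The endpoint is the minimum inhibitory concentration (µg/mL) that reduces virus-induced cytopathogenicity by 50%.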

[2] = tested on: Mammalian orthoreovirus 1; test: Antiviral activity against Reovirus 1 in vero cells; format: functional; in short: as §2
Sindbis virus = test: Antiviral activity against Sindbis virus in vero cells; format: functional; in short: as §2
Coxsackievirus B4 [3] = test: Antiviral activity against Coxsackie virus B4 in vero cells; format: functional; details: Enterovirus B; in short: as §2
Punta Toro virus = test: Antiviral activity against Punta Toro virus in vero cells; format: functional; details: Punta Toro virus; read-out: MIC50
In short: (§3)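 Minimum inhibitory concentration (µg/mL) needed to reduce virus-induced cytopathogenicity by 50%; HSV strains in HEL cells, Punta Toro virus in Vero cells.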

[4] = tested on: Respiratory syncytial virus; test: Antiviral activity against Respiratory syncytial virus in HeLa cells; format: functional; details: human respiratory syncytial virus
In short: (§4)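 Virus infection of HeLa cell cultures. The endpoint is the minimum inhibitory concentration (µg/mL) that reduces virus-induced cytopathogenicity by 50%.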

Coxsackievirus B4 [5] = test: Antiviral activity against Coxsackie virus B4 in HeLa cells; format: functional; details: Enterovirus B; in short: as §4
[6] = tested on: Vesicular stomatitis virus; test: Antiviral activity against Vesicular stomatitis virus in HeLa cells; format: functional; in short: as §4
MOLT-3 [7] = test: Potentiation of fas-mediated apoptosis in MOLT3 cells; format: functional, cell-based; details: Homo sapiens
In short: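 MOLT-3 cells given anti-fas antibody (CH11) at 25, 50 or 100 ng/mL, alone or immediately after compound at 25 or 50 µM. Cultured 20 h, stained with acridine orange, and apoptosis scored by fluorescence microscopy.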

THP-1 = test: Cytotoxicity against THP1 Leukemia cells by MTS assay; format: functional, cell-based, Homo sapiens; details: Homo sapiens, THP-1
In short: (§5)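 MTS tetrazolium reduction assay; cells grown under optimal culture conditions for 20 h with compound at 10 to 500 µM or without it; MTS reagent then added for 1 h at 37 °C, humidified 5% CO2; absorbance read at 490 nm. Triplicate. IC50 is the concentration giving 50% reduction of absorbance.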

MOLT-3 [8] = test: Cytotoxicity against MOLT3 Leukemia cells by MTS assay; format: functional, cell-based, Homo sapiens; details: Homo sapiens, MOLT-3; in short: as §5
U-937 = test: Cytotoxicity against U937 Lymphoma cells by MTS assay; format: functional, cell-based, Homo sapiens; details: Homo sapiens, U-937; in short: as §5
Vero [9] = test: Cytotoxicity against normal vero kidney cells by MTS assay; format: functional, cell-based, Chlorocebus sabaeus; details: Chlorocebus sabaeus, Vero; in short: as §5
MOLT-3 [10] = test: Cytotoxicity against MOLT3 Leukemia cells after 24 hrs of treatment; format: functional, cell-based; details: Homo sapiens, MOLT-3, 24 h
In short: (§6)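 Trypan blue exclusion; cells exposed under optimal culture conditions to new compounds at 10 to 500 µM (actinomycin D 1 to 200 µM) or control medium for the stated time. CC50 is the concentration causing 50% toxicity by trypan blue.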

MOLT-3 [11] = test: Cytotoxicity against MOLT3 Leukemia cells after 48 hrs of treatment; format: functional, cell-based; details: Homo sapiens, MOLT-3, 48 h; in short: as §6
MOLT-3 [12] = test: Cytotoxicity against MOLT3 Leukemia cells after 72 hrs of treatment; format: functional, cell-based; details: Homo sapiens, MOLT-3, 72 h; in short: as §6
HEL = test: Antiviral activity against HEL cells; format: functional, Homo sapiens; details: Homo sapiens, HEL; read-out: MCC; in short: as §1
Human alphaherpesvirus 1 [13] = test: Antiviral activity against Herpes simplex virus 1 KOS strain in HEL cells; format: functional, Human herpesvirus 1 strain KOS; details: Human alphaherpesvirus 1, KOS; in short: as §3
Human alphaherpesvirus 2 = test: Antiviral activity against Herpes simplex virus 2 G strain in HEL cells; format: functional; details: Human alphaherpesvirus 2, G; in short: as §3
Vaccinia virus = test: Antiviral activity against Vaccinia virus in HEL cells; format: functional; details: Orthopoxvirus vaccinia
In short: (§7)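 Virus infection of HEL cell cultures. The endpoint is the minimum inhibitory concentration (µg/mL) that reduces virus-induced cytopathogenicity by 50%.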

[14] = tested on: Vesicular stomatitis virus; test: Antiviral activity against Vesicular stomatitis virus in HEL cells; format: functional; in short: as §7
Human alphaherpesvirus 1 [15] = test: Antiviral activity against herpes simplex virus 1 TK- KOS ACVr strain in HEL cells; format: functional; details: Human alphaherpesvirus 1, TK- KOS ACVr; read-out: MIC50; in short: as §3

For `Nc1ncnc2c1ncn2C[C@H](O)CO` [(S)-DHPA], the MCC (Vero [1]) was over 400 µg/mL, the MCC (HeLa) was over 400 µg/mL and the MIC50 (Human respirovirus 3) was 400 mg/L (≈ 1910 µM). It also gave an MIC50 [2] of 240 mg/L (≈ 1150 µM), an MIC50 (Sindbis virus) of over 400 mg/L and an MIC50 (Coxsackievirus B4 [3]) of over 400 mg/L. It also gave an MIC50 (Punta Toro virus) of over 400 mg/L, an MIC50 [4] of over 400 mg/L and an MIC50 (Coxsackievirus B4 [5]) of over 400 mg/L. The MIC50 [6] was over 400 mg/L.
In the case of `OC[C@@H]1C[C@H](c2cc3ccccc3c3ccccc23)N(Cc2ccccc2)O1` (racemic), the Activity (MOLT-3 [7]) is reported as “Active”, the IC50 (THP-1) is reported as 50 µM and the IC50 (MOLT-3 [8]) is reported as 78 µM. The IC50 (U-937) was 54 µM, the IC50 (Vero [9]) was 63 µM and the AC50 (MOLT-3 [10]) was 69 µM. The CC50 (MOLT-3 [10]) was 73 µM.
In the case of `Cc1c2oc3c(C)ccc(C(=O)N[C@@H]4C(=O)N[C@H](C(C)C)C(=O)N5CCC[C@H]5C(=O)N(C)CC(=O)N(C)[C@@H](C(C)C)C(=O)O[C@@H]4C)c3nc-2c(C(=O)N[C@@H]2C(=O)N[C@H](C(C)C)C(=O)N3CCC[C@H]3C(=O)N(C)CC(=O)N(C)[C@@H](C(C)C)C(=O)O[C@@H]2C)c(N)c1=O` [DACTINOMYCIN] (I: T[dV]P[Sar][NMeV] / II: T[dV]P[Sar][NMeV]; ester I:1-I:C, II:1-II:C; linker I:N-II:N via Actinocin(1to9)), the IC50 (MOLT-3 [8]) is reported as under 1 µM and the IC50 (U-937) is reported as under 1 µM.
For `OC[C@@H]1C[C@H](c2ccc3ccc4cccc5ccc2c3c45)N(Cc2ccccc2)O1` (racemic), the IC50 (THP-1) was 192 µM, the IC50 (MOLT-3 [8]) was 127 µM and the IC50 (U-937) was 193 µM. It also gave an IC50 (Vero [9]) of 301 µM, an AC50 (MOLT-3 [10]) of over 500 µM and a CC50 (MOLT-3 [10]) of over 500 µM. For the same compound, the AC50 (MOLT-3 [11]) was 97 µM, the CC50 (MOLT-3 [11]) was 97 µM and the AC50 (MOLT-3 [12]) was 67 µM. It also gave a CC50 (MOLT-3 [12]) of 58 µM.
With `Nc1nc2c(ncn2COCCO)c(=O)[nH]1` [ACYCLOVIR] the MCC (HEL) was over 400 µg/mL, the MIC50 (Human alphaherpesvirus 1 [13]) was 0.384 mg/L (≈ 1.71 µM) and the MIC50 (Human alphaherpesvirus 2) was 0.384 mg/L (≈ 1.71 µM). For the same compound, the MIC50 (Vaccinia virus) was over 400 mg/L, the MIC50 [14] was over 400 mg/L and the MIC50 (Human alphaherpesvirus 1 [15]) was 48 mg/L (≈ 213 µM).
`CN1O[C@H](CO)C[C@@H]1c1ccc2ccc3cccc4ccc1c2c34` (racemic) was tested, and the IC50 (THP-1) was 107 µM, the IC50 (MOLT-3 [8]) was 112 µM and the IC50 (U-937) was 111 µM. The IC50 (Vero [9]) was 159 µM, the AC50 (MOLT-3 [10]) was 118 µM and the CC50 (MOLT-3 [10]) was 278 µM. For the same compound, the AC50 (MOLT-3 [11]) was 71 µM, the CC50 (MOLT-3 [11]) was 168 µM and the AC50 (MOLT-3 [12]) was 67 µM. It also gave a CC50 (MOLT-3 [12]) of 133 µM.
For `OC[C@H]1C[C@H](c2c3ccccc3cc3ccccc23)N(Cc2ccccc2)O1` (racemic), the IC50 (MOLT-3 [8]) was over 500 µM.
